From ChEMBL document CHEMBL2146366, “Discovery of microsomal triglyceride transfer protein (MTP) inhibitors with potential for decreased active metabolite load compared to dirlotapide” (Bioorg Med Chem Lett, 2011)
Calls of active or inactive are those of the source. The rule behind the calls is not given here.

Tests used:
Rattus norvegicus [1] = test: Antiobesity activity in high fat diet-induced obese Sprague-Dawley rat assessed as reduction of food intake at 1 mg/kg, po administered daily for 3 days relative to dirlotapide; format: functional; parameters: scale not given: the % may be the effect or the level left
Summary of the method: (§1)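 Male Sprague–Dawley rats (~300 g, n = 5 per group) were acclimatized for seven days to a high-fat diet (45% kcal from fat). They received three consecutive daily oral gavage doses 1.5 h before the dark cycle. Vehicle was SEDDS:H2O 10:90, with SEDDS made of Miglyol 812 10%, triacetin 30%, polysorbate 80 20% and Capmul MCM 30%. Food intake was recorded during dosing, and liver TG was measured afterwards, both against vehicle.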

Rattus norvegicus [2] = test: Antiobesity activity in high fat diet-induced obese Sprague-Dawley rat assessed as reduction of food intake at 30 mg/kg, po administered daily for 3 days relative to dirlotapide; format: functional; parameters: scale not given: the % may be the effect or the level left; summary of the method: as §1
Rattus norvegicus [3] = test: Antiobesity activity in high fat diet-induced obese Sprague-Dawley rat assessed as reduction in body weight at 30 mg/kg, po administered daily for 3 days relative to dirlotapide; format: functional; parameters: scale not given: the % may be the effect or the level left
Rattus norvegicus [4] = test: Antiobesity activity in po dosed high fat diet-induced obese Sprague-Dawley rat assessed as reduction of reduction of triglyceride accumulation in liver administered daily for 3 days; format: functional; settings: 72 h, read-out: MED
Summary of the method: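 Male Sprague–Dawley rats (about 300 g; n = 5 per group) were acclimatized for seven days to a high-fat diet (45% kcal from fat). They received three consecutive daily oral gavage doses in SEDDS:H₂O 10:90 vehicle 1.5 h before the dark cycle. Food intake was recorded, and liver TG was then measured against the vehicle group.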

Rattus norvegicus [5] = test: Antiobesity activity in high fat diet-induced obese Sprague-Dawley rat assessed as reduction in body weight at 10 mg/kg, po administered with 25% SDD formulation daily for 3 days relative to control; format: functional; parameters: scale not given: the % may be the effect or the level left
Rattus norvegicus [6] = test: Antiobesity activity in high fat diet-induced obese Sprague-Dawley rat assessed as reduction of food intake at 10 mg/kg, po administered with 25% SDD formulation daily for 3 days relative to dirlotapide; format: functional; parameters: scale not given: the % may be the effect or the level left
Summary of the method: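 Three-day oral dosing study in male Sprague–Dawley rats (~300 g, n = 5 per group) fed a high-fat diet (45% kcal from fat). Animals received daily gavage doses 1.5 h before the dark cycle. Compound was given as a spray-dried dispersion made by spray drying compound with hydroxypropylmethylcellulose acetate succinate. Food intake was recorded during dosing and liver TG measured afterwards, both against vehicle.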

Rattus norvegicus [7] = test: Antiobesity activity in high fat diet-induced obese Sprague-Dawley rat assessed as reduction in body weight at 10 mg/kg, po administered with 25% SDD formulation daily for 3 days relative to dirlotapide; format: functional; parameters: scale not given: the % may be the effect or the level left
Rattus norvegicus [8] = test: Drug metabolism in rat assessed as formation of 2-(4'-tert-butylbiphenyl-2-ylcarboxamido)-N-(2-(methylamino)-2-oxo-1-phenylethyl)quinoline-6-carboxamide at 30 mg/kg, po administered as single dose; format: ADME, organism-based; parameters: dose 30 mg/kg, route oral; settings: in vivo
Canis familiaris [9] = test: Drug metabolism in beagle dog assessed as formation of N-(2-((4-fluorobenzyl)(methyl)amino)-2-oxo-1-phenylethyl)-2-(4'-(1-hydroxy-2-methylpropan-2-yl)biphenyl-2-ylcarboxamido)quinoline-6-carboxamide at 2.5 mg/kg, po administered as single dose; format: ADME, organism-based, Canis lupus familiaris; parameters: dose 2.5 mg/kg, route oral; settings: in vivo
Rattus norvegicus [10] = test: Toxicity in high fat diet-induced obese Sprague-Dawley rat assessed as change in serum ALT level at 3 mg/kg, po qd for 7 days relative to control; format: organism-based; parameters: dose 3 mg/kg, route oral; settings: in vivo, 168 h
Summary of the method: (§2)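 Seven-day study in high-fat-diet rats. Compound was given once daily by mouth as a spray-dried dispersion, with vehicle controls. Serum ALT was measured alongside food intake, body weight, liver TG and systemic exposure (AUC). ALT is expressed as % change versus vehicle, with significance set at P ≤ 0.05.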

Rattus norvegicus [11] = test: Toxicity in high fat diet-induced obese Sprague-Dawley rat assessed as change in serum ALT level at 10 mg/kg, po qd for 7 days relative to control; format: organism-based; parameters: dose 10 mg/kg, route oral; settings: in vivo, 168 h; summary of the method: as §2
[12] = Oral bioavailability in rat at 30 mg/kg; format: ADME, organism-based; settings: in vivo
[13] = Oral bioavailability in beagle dog at 2.5 mg/kg; format: ADME, organism-based, Canis lupus familiaris; settings: in vivo
Rattus norvegicus [14] = test: Antiobesity activity in high fat diet-induced obese Sprague-Dawley rat assessed as reduction of triglyceride accumulation in liver at 30 mg/kg, po qd for 7 days relative to control; format: functional; parameters: scale not given: the % may be the effect or the level left
Summary of the method: (§3)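 Seven-day rat study: once-daily oral dosing at 3, 10 or 30 mg/kg, with 1, 3 and 100 mg/kg also used for one series. Compounds were given as spray-dried dispersions in hydroxypropylmethylcellulose acetate succinate. Food intake, body weight, liver TG and serum ALT were measured against vehicle. Systemic exposure was reported as AUC (ng h/mL). Significance versus vehicle was set at P ≤ 0.05.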

Rattus norvegicus [15] = test: Antiobesity activity in high fat diet-induced obese Sprague-Dawley rat assessed as reduction of triglyceride accumulation in liver at 10 mg/kg, po qd for 7 days relative to control; format: functional; parameters: scale not given: the % may be the effect or the level left; summary of the method: as §3
Rattus norvegicus [16] = test: Antiobesity activity in high fat diet-induced obese Sprague-Dawley rat assessed as reduction of body weight at 30 mg/kg, po qd for 7 days; format: functional; parameters: scale not given: the % may be the effect or the level left; summary of the method: as §3
Rattus norvegicus [17] = test: Antiobesity activity in high fat diet-induced obese Sprague-Dawley rat assessed as reduction of body weight at 10 mg/kg, po qd for 7 days relative to control; format: functional; parameters: scale not given: the % may be the effect or the level left; summary of the method: as §3
Rattus norvegicus [18] = test: Antiobesity activity in high fat diet-induced obese Sprague-Dawley rat assessed as reduction of food intake at 30 mg/kg, po qd for 7 days relative to control; format: functional; parameters: scale not given: the % may be the effect or the level left; summary of the method: as §3
Rattus norvegicus [19] = test: Antiobesity activity in high fat diet-induced obese Sprague-Dawley rat assessed as reduction in body weight at 100 mg/kg, po administered daily for 3 days relative to control; format: functional; parameters: scale not given: the % may be the effect or the level left
Rattus norvegicus [20] = test: Antiobesity activity in high fat diet-induced obese Sprague-Dawley rat assessed as reduction of food intake at 100 mg/kg, po administered daily for 3 days relative to control; format: functional; parameters: scale not given: the % may be the effect or the level left; summary of the method: as §1
Rattus norvegicus [21] = test: Antiobesity activity in high fat diet-induced obese Sprague-Dawley rat assessed as triglyceride accumulation in liver at 30 mg/kg, po administered daily for 3 days relative to control; format: functional; summary of the method: as §1
Rattus norvegicus [22] = test: Antiobesity activity in high fat diet-induced obese Sprague-Dawley rat assessed as reduction in body weight at 30 mg/kg, po administered daily for 3 days relative to control; format: functional; parameters: scale not given: the % may be the effect or the level left
Rattus norvegicus [23] = test: Antiobesity activity in high fat diet-induced obese Sprague-Dawley rat assessed as triglyceride accumulation in liver at 3 mg/kg, po administered daily for 3 days relative to control; format: functional, organism-based; parameters: dose 3 mg/kg; summary of the method: as §1
Rattus norvegicus [24] = test: Antiobesity activity in high fat diet-induced obese Sprague-Dawley rat assessed as reduction in body weight at 3 mg/kg, po administered daily for 3 days relative to control; format: functional; parameters: scale not given: the % may be the effect or the level left
Rattus norvegicus [25] = test: Antiobesity activity in high fat diet-induced obese Sprague-Dawley rat assessed as triglyceride accumulation in liver at 1 mg/kg, po administered daily for 3 days relative to control; format: functional, organism-based; parameters: dose 1 mg/kg; summary of the method: as §1
Rattus norvegicus [26] = test: Antiobesity activity in high fat diet-induced obese Sprague-Dawley rat assessed as reduction in body weight at 1 mg/kg, po administered daily for 3 days relative to control; format: functional; parameters: scale not given: the % may be the effect or the level left
[27] = Fraction unbound in human HepG2 cells by equilibrium dialysis; format: ADME, cell-based
Summary of the method: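 Protein binding was measured by equilibrium dialysis under the conditions of the apoB secretion assay in human HepG2 cells, to give unbound fraction.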

Canis familiaris [28] = test: Drug metabolism in beagle dog assessed as formation of 2-(2'-(6-(2-((4-fluorobenzyl)(methyl)amino)-2-oxo-1-phenylethylcarbamoyl)quinolin-2-ylcarbamoyl)biphenyl-4-yl)-2-methylpropanoic acid at 2.5 mg/kg, po administered as single dose; format: ADME, organism-based, Canis lupus familiaris; parameters: dose 2.5 mg/kg, route oral; settings: in vivo
Canis familiaris [29] = test: Drug metabolism in beagle dog assessed as formation of 2-(4'-tert-butylbiphenyl-2-ylcarboxamido)-N-(2-(methylamino)-2-oxo-1-phenylethyl)quinoline-6-carboxamide at 2.5 mg/kg, po administered as single dose; format: ADME, organism-based, Canis lupus familiaris; parameters: dose 2.5 mg/kg, route oral; settings: in vivo

Drug metabolism (Rattus norvegicus [8]): Active
Drug metabolism (Canis familiaris [9]): Active
bioavailability [12]: < 3%
bioavailability [13]: < 3%
fraction unbound [27]: 0.00063
Drug metabolism (Canis familiaris [28]): Active
Drug metabolism (Canis familiaris [29]): Active
SMILES: CN(Cc1ccc(F)cc1)C(=O)[C@@H](NC(=O)c1ccc2nc(NC(=O)c3ccccc3-c3ccc(C(C)(C)C)cc3)ccc2c1)c1ccccc1
Activity (Rattus norvegicus [1]): 5%
Activity (Rattus norvegicus [2]): 37%
Activity (Rattus norvegicus [3]): 75%
minimal effective dose (Rattus norvegicus [4]): 3 mg/kg
Activity (Rattus norvegicus [5]): 96%
Activity (Rattus norvegicus [6]): 8%
Activity (Rattus norvegicus [7]): 32%
Activity (Rattus norvegicus [10]): 168%
Activity (Rattus norvegicus [11]): 143%
Activity (Rattus norvegicus [14]): 212%
Activity (Rattus norvegicus [15]): 219%
Activity (Rattus norvegicus [16]): 220%
Activity (Rattus norvegicus [17]): 255%
Activity (Rattus norvegicus [18]): 48%
Activity (Rattus norvegicus [19]): 107%
Activity (Rattus norvegicus [20]): 47%
Activity (Rattus norvegicus [21]): 102%
Activity (Rattus norvegicus [22]): 89%
Activity (Rattus norvegicus [23]): inactive
Activity (Rattus norvegicus [24]): 67%
Activity (Rattus norvegicus [25]): inactive
Activity (Rattus norvegicus [26]): 32%
